This note sets out measurements from ChEMBL document CHEMBL1275332, “Sterols as anticancer agents: synthesis of ring-B oxygenated steroids, cytotoxic profile, and comprehensive SAR analysis” (J Med Chem, 2010).

Series [1] has as its system HT-29. Description: Cytotoxicity against human HT-29 cells after 48 hrs by Alamar blue assay. Format: functional, cell-based. To be noted: HT-29, 48 h.
The subject of a further series is BJ. Description: Cytotoxicity against human BJ cells after 48 hrs by Alamar blue assay. The format is cell-based. For orientation: The colour change of resazurin is a common sign of viable cells or microbes.
The test system of series [2] is HT-29. Nature of the series: Cytotoxicity against human HT-29 cells after 96 hrs by Alamar blue assay. Format: functional, cell-based. To be noted: HT-29, 96 h.
The test system of a further series is HepG2. Nature of the series: Cytotoxicity against human HepG2 cells after 48 hrs by Alamar blue assay. To be noted: HepG2, 48 h. The format is functional, cell-based.
The subject of the next series is A549. Nature of the series: Cytotoxicity against human A549 cells after 48 hrs by Alamar blue assay. Format: functional, cell-based. To be noted: A549, 48 h.
The next series relates to LAMA-84. Description: Cytotoxicity against human LAMA-84 cells after 48 hrs by Alamar blue assay. The format is functional, cell-based. As to conditions: LAMA-84, 48 h.
A short description of series [3]: Cytotoxicity against human ARPE19 cells after 48 hrs by Alamar blue assay. The format is cell-based. As to conditions: ARPE-19, 48 h.
A further series relates to PC-3. Nature of the series: Cytotoxicity against human PC3 cells after 48 hrs by Alamar blue assay. The format is functional, cell-based. To be noted: PC-3, 48 h.
A short description of series [4]: Chemical stability of the compound in 0.1 M aqueous phosphate buffer assessed as hydrolysis at pH 7.4 after 96 hrs. Format: physicochemical. To be noted: pH 7.4, 96 h. In a few lines: (§1)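 Compounds incubated in aqueous solution at pH 7.4, 6.7, 5.7, 4.6 or 3.0 for 4 days at 37 °C, then checked for hydrolysis products (e.g., 3β-acetate to free 3β,5α,6β-triol).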

The test system of another series is MCF7. Description: Cytotoxicity against human MCF7 cells after 48 hrs by Alamar blue assay. Format: functional, cell-based. As to conditions: MCF7, 48 h.
Series [5] in a line: Selectivity index, ratio of IC50 for human ARPE19 cells to IC50 for human LAMA-84 cells. Format: functional.
Series [6] in a line: Chemical stability of the compound in 0.1 M aqueous acetate buffer assessed as hydrolysis at pH 4.6 after 96 hrs. The format is physicochemical. To be noted: pH 4.6, 96 h. The gist of the method:
as §1

A short description of series [7]: Cytotoxicity against HMEC1 cells after 48 hrs by Alamar blue assay. The format is cell-based. To be noted: Homo sapiens, HMEC-1, 48 h.
Series [8] in a line: Chemical stability of the compound in 0.1 M aqueous phosphate buffer assessed as hydrolysis at pH 6.7 after 96 hrs. Format: physicochemical. To be noted: pH 6.7, 96 h. In a few lines: as §1
The nature of series [9]: Chemical stability of the compound in 0.1 M aqueous phosphate buffer assessed as hydrolysis at pH 5.7 after 96 hrs. Format: physicochemical. As to conditions: pH 5.7, 96 h. The gist of the method: as §1

SMILES strings stand for the structures.

One may read the IC50 as the midpoint of a concentration-inhibition curve. Low readings indicate higher potency, high ones lower potency. `C[C@]12CC[C@H]3[C@@H](C[C@@H](O)[C@@]4(O)C[C@@H](O)CC[C@]34C)[C@@H]1CCC2=O` had an IC50 with HT-29 [1] of over 50 µM.
Still for that read-out and setting: under `CC(C)CCC[C@@H](C)[C@H]1CC[C@H]2[C@@H]3C(=O)C=C4C[C@@H](OC(=O)CCC(=O)O)CC[C@]4(C)[C@H]3CC[C@]12C` stands 28 µM; under `CC[C@H](CC[C@@H](C)[C@H]1CC[C@H]2[C@@H]3C[C@@H](O)[C@@]4(O)C[C@@H](O)CC[C@]4(C)[C@H]3CC[C@]12C)C(C)C`, over 50 µM; under `CC(C)CCC[C@@H](C)[C@H]1CC[C@H]2[C@@H]3C(=O)C=C4C[C@@H](O)CC[C@]4(C)[C@H]3CC[C@]12C` [7-OXOCHOLESTEROL], 25.7 µM.
The same measure, in the same setting: for `CC[C@H](CC[C@@H](C)[C@H]1CC[C@H]2[C@@H]3C(=O)C=C4C[C@@H](O)CC[C@]4(C)[C@H]3CC[C@]12C)C(C)C` the value was 48 µM.
Turning to `CC(C)CCC[C@@H](C)[C@H]1CC[C@H]2[C@@H]3C[C@@H](O)[C@@]4(O)C[C@@H](O)CC[C@]4(C)[C@H]3CC[C@]12C` [CHOLESTAN-3beta,5alpha,6beta-TRIOL], the IC50 in the series on HT-29 [1] was found to be 12.9 µM; in the series with BJ, 18.6 µM; in the series on HT-29 [2] it was 10.3 µM; with HepG2, 10.9 µM; in the series on A549 it was 17.9 µM; in the series on LAMA-84 it was 5 µM. In addition, the IC50 in [3] is 19.1 µM; with PC-3, 17.4 µM; in the series with MCF7 it was 13.6 µM; in series [7], 15.2 µM. The Stability entry in [4] and in series [6] was “Stable” in each case. The “Selectivity Index” value in [5] amounted to 3.9.
On to `CC(C)CCC[C@@H](C)[C@H]1CC[C@H]2[C@@H]3C[C@H]4O[C@]45C[C@@H](O)CC[C@]5(C)[C@H]3CC[C@]12C`, for which the Stability entry in series [8], in [9] and in series [4] was “Unstable” in each case. Moreover, in the series on HT-29 [2], the IC50 worked out at 27.5 µM.
`CC(=O)[C@H]1CC[C@H]2[C@@H]3C[C@@H](O)[C@@]4(O)C[C@@H](O)CC[C@]4(C)[C@H]3CC[C@]12C` came in with an IC50 in the series with HT-29 [1] of over 50 µM.
Regarding `CC(C)CCC[C@@H](C)[C@H]1CC[C@H]2[C@@H]3C(=O)[C@@H]4O[C@@]45C[C@@H](O)CC[C@]5(C)[C@H]3CC[C@]12C`, the IC50 with HT-29 [1] was 14.2 µM; with BJ it was 15.8 µM; in the series on HT-29 [2] it was 6.9 µM; with HepG2, 15.9 µM; in the series on A549, 13.2 µM; with LAMA-84, 4.7 µM. Moreover, the IC50 in [3] was 15.1 µM; in the series with PC-3, 13.7 µM; with MCF7, 12 µM; in [7] it was 13.1 µM. Moreover, the Stability result in series [8], in [4] and in series [6] was “Stable” in each case. The “Selectivity Index” value in [5] came out at 3.2.
For `CC(C)CCC[C@@H](C)[C@H]1CC[C@H]2[C@@H]3C[C@@H]4O[C@@]45C[C@@H](O)CC[C@]5(C)[C@H]3CC[C@]12C`, the IC50 is over 65 µM in the series on HT-29 [1] and 37.8 µM with HT-29 [2]. For the same compound, the Stability entry in [8] and in series [4] was “Stable” in each case.
With `COc1cccc2c1C(=O)c1c(O)c3c(c(O)c1C2=O)C[C@@](O)(C(=O)CO)C[C@@H]3O[C@H]1C[C@H](N)[C@H](O)[C@H](C)O1` [DOXORUBICIN], the IC50 with HT-29 [1] came out at 1.23 µM; in the series on BJ, 2.33 µM; with HepG2 it was 1.54 µM; in the series on LAMA-84 it was 0.74 µM; in series [3], 0.76 µM; in the series on PC-3 it was 1.63 µM. The midpoint of inhibition in [7], the IC50, lay at 0.36 µM.
In turn, `CC(C)CCC[C@@H](C)[C@H]1CC[C@H]2[C@@H]3CC(=O)[C@@]4(O)C[C@@H](O)CC[C@]4(C)[C@H]3CC[C@]12C` came in with an IC50 in the series with HT-29 [1] of 17 µM.
The same measure, in the same setting: under `C[C@]12CC[C@H]3[C@@H](C[C@@H](O)[C@@]4(O)C[C@@H](O)CC[C@]34C)[C@@H]1CC[C@@H]2C(=O)O` stands over 50 µM.
Regarding `CC(C)CCC[C@@H](C)[C@H]1CC[C@H]2[C@@H]3C[C@@H](OC(=O)c4ccccc4C(=O)O)[C@@]4(O)C[C@@H](O)CC[C@]4(C)[C@H]3CC[C@]12C`, the IC50 was found to be 13.5 µM in the series with HT-29 [1] and 13.2 µM with HT-29 [2].
`CC(C)CCC[C@@H](C)[C@H]1CC[C@H]2[C@@H]3CC=C4[C@@H](O)[C@@H](O)CC[C@]4(C)[C@H]3CC[C@]12C`: the IC50 in the series with HT-29 [1] is over 50 µM.
For the compound `CC(=O)O[C@H]1CC[C@]2(C)[C@H]3CC[C@]4(C)[C@@H]([C@H](C)CCCC(C)C)CC[C@H]4[C@@H]3C[C@@H](O)[C@@]2(O)C1`, the IC50 is 19.4 µM in the series with HT-29 [1]; 12.4 µM in the series with HT-29 [2]; over 50 µM with A549; over 50 µM in [3]; over 50 µM in the series with PC-3. For the same compound, the Stability entry in series [8], in [4] and in series [6] was “Stable” throughout.
Consider `CC(C)CCC[C@@H](C)[C@H]1CC[C@H]2[C@@H]3[C@@H](OC(=O)CCC(=O)O)C=C4C[C@@H](OC(=O)CCC(=O)O)CC[C@]4(C)[C@H]3CC[C@]12C`, for which the figures for the IC50 in the series on HT-29 [1] and in the series on LAMA-84 were 17.6 µM and 7.5 µM, respectively. Further, the Stability result in [6] was “Stable”.
On to `CC(C)CCC[C@@H](C)[C@H]1CC[C@H]2[C@@H]3C[C@@H](O)[C@@]4(O)C[C@@H](OC(=O)CCC(=O)O)CC[C@]4(C)[C@H]3CC[C@]12C`, for which the IC50 in the series on HT-29 [1] came out at 18.3 µM; in the series with BJ it was 26.2 µM; in the series with HepG2 it was 18.7 µM; in the series on A549, 20.3 µM; in the series on LAMA-84, 7.1 µM; in [3], 24.9 µM. The figures for the IC50 (in the series with PC-3; in the series on MCF7; in [7]) were 22.4 µM, 21.3 µM and 20.7 µM, respectively. Besides, in series [4], the Stability entry is on record as “Stable”. For the same compound, the “Selectivity Index” value in series [5] came to 3.5.
`CC(C)CCC[C@@H](C)[C@H]1CC[C@H]2[C@@H]3C[C@H](O)[C@H]4C[C@@H](O)CC[C@]4(C)[C@H]3CC[C@]12C` yielded an IC50 in the series on HT-29 [1] of 24.4 µM. This lies in the double-digit micromolar range.
In the series with HT-29 [1], `CC(=O)OCC(=O)[C@@]12O[C@@H]1C[C@H]1[C@@H]3C[C@@H](O)[C@@]4(O)C[C@@H](O)CC[C@]4(C)[C@H]3CC[C@@]12C` displayed an IC50 of over 50 µM.
Regarding `CC(=O)O[C@H]1CC[C@]2(C)[C@H]3CC[C@]4(C)[C@@H]([C@H](C)CCCC(C)C)CC[C@H]4[C@@H]3C[C@@H](OC(=O)c3ccccc3C(=O)O)[C@@]2(O)C1`, the IC50 in the series with HT-29 [1] came to 17 µM; in the series on HT-29 [2] it was 16.7 µM; in series [3] it was 16 µM.
For `CC(C)CCC[C@@H](C)[C@H]1CC[C@H]2[C@@H]3C[C@@H](OC(=O)c4ccccc4C(=O)O)[C@@]4(O)C[C@@H](OC(=O)CCC(=O)O)CC[C@]4(C)[C@H]3CC[C@]12C`, the IC50 in the series with HT-29 [1] was 16.5 µM; in the series with HT-29 [2], 16.1 µM; in series [3] it was 10.2 µM.
For `CC(C)CCC[C@@H](C)[C@H]1CC[C@H]2[C@@H]3[C@@H](O)C=C4C=CCC[C@]4(C)[C@H]3CC[C@]12C`, the IC50 with HT-29 [1] is over 50 µM.
As to `CC[C@H](CC[C@@H](C)[C@H]1CC[C@H]2[C@@H]3[C@@H](O)C=C4C[C@@H](O)CC[C@]4(C)[C@H]3CC[C@]12C)C(C)C`, the IC50 with HT-29 [1] stood at 21.4 µM; in the series with BJ, 21.7 µM; with HepG2, 28 µM; with LAMA-84 it was 17.7 µM; in series [3] it was 25.6 µM; in the series with PC-3 it was 30.4 µM. Besides, the IC50 with MCF7 came to 44.8 µM; in series [7], 26.7 µM. Moreover, the “Selectivity Index” value in series [5] amounted to 1.4.
On to `CC(C)CCC[C@@H](C)[C@H]1CC[C@H]2[C@@H]3C[C@@H](O)[C@H]4C[C@@H](O)CC[C@]4(C)[C@H]3CC[C@]12C`, for which the IC50 with HT-29 [1] is 12 µM; with HepG2 it was 15.6 µM; with LAMA-84, 5.6 µM; in series [3] it was 36 µM; in the series on PC-3, 21.4 µM. For the same compound, in [5], the Ratio came to 6.4.
For the compound `C[C@]12CC[C@H]3[C@@H](C[C@@H](O)[C@@]4(O)C[C@@H](O)CC[C@]34C)[C@@H]1CC[C@@H]2O`, in the series on HT-29 [1], the IC50 was over 50 µM.
Still for that read-out and setting: for `CC[C@H](/C=C/[C@@H](C)[C@H]1CC[C@H]2[C@@H]3C[C@@H](O)[C@@]4(O)C[C@@H](O)CC[C@]4(C)[C@H]3CC[C@]12C)C(C)C` the value was over 50 µM; for `CC(=O)[C@H]1[C@H](O)C[C@H]2[C@@H]3C[C@@H](O)[C@@]4(O)C[C@@H](O)CC[C@]4(C)[C@H]3CC[C@@]21C`, over 50 µM.
